Data reported in ChEMBL document CHEMBL1165978, “Synthesis and evaluation of in vitro anticancer activity of some novel isopentenyladenosine derivatives” (Bioorg Med Chem, 2010).
Activity calls are given as the source filed them. No cut-off for these calls is given here.

Key:
T-24 [1] = test: Cytotoxicity against human T24 cells assessed as inhibition of cell colony formation at 10 uM after 24 hrs by crystal violet staining; assay type: functional, cell-based
T-24 [2] = test: Antiproliferative activity against proliferating human T24 cells at 10 uM after 72 hrs by MTT assay; assay type: functional, cell-based
Method in brief: (§1)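 T24 cells were seeded at 2000/cm², and 16 h later were exposed to starvation medium (D-MEM, 0.1% FBS) or fresh complete medium (10% FBS) and treated with compound, with 0.01% DMSO as control. For the final 1 h the medium held MTT at 0.5 mg/mL. Formazan was then dissolved in DMSO for read-out. Data are mean ± SD of at least 3 experiments in triplicate, Student's t test.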

T-24 [3] = test: Antiproliferative activity against quiescent human T24 cells at 10 uM after 72 hrs by MTT assay; assay type: functional, cell-based; method in brief: as §1
T-24 [4] = test: Antiproliferative activity against proliferating human T24 cells at 10 uM after 72 hrs by MTT assay in presence of 10% fetal bovine serum
T-24 [5] = test: Antiproliferative activity against quiescent human T24 cells assessed as decrease in viable cell count at 10 uM after 72 hrs by trypan blue exclusion assay; assay type: functional, cell-based
Method in brief: (§2)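 T24 cells were seeded at 2000/cm² in growth medium and allowed to attach for 16 h. They were then switched to complete medium (D-MEM, 10% FBS, 1 mM L-glutamine, penicillin/streptomycin) or to starvation medium (D-MEM, 0.1% FBS, 48 h, to induce quiescence). After 48 h, compound was added for 72 h, with 0.01% DMSO as control. Cells were trypsinized, stained with trypan blue and counted in a Burker chamber. Data are mean ± SD of at least 3 experiments in triplicate.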

T-24 [6] = test: Antimetastatic activity in human T24 cells assessed as inhibition of EGF-stimulated cellular migration at 10 uM after 16 hrs by microscopic analysis; assay type: functional, cell-based
Method in brief: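 Confluent T24 monolayers in 24-well plates were scratch-wounded, then given EGF (100 ng/mL) plus compound for 16 h, with DMSO (0.01% final) as control. Cells moving into the wound were photographed by microscope. Four fields per sample were counted and expressed as migration relative to control. Data are from at least 3 experiments in triplicate, mean ± SD, Student's t test.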

T-24 [7] = test: Cytotoxicity against human T24 cells assessed as mild inhibition of cell colony formation at 10 uM after 24 hrs by crystal violet staining; assay type: functional, cell-based
T-24 [8] = test: Antiproliferative activity against proliferating human T24 cells assessed as mild decrease in viable cell count at 10 uM after 72 hrs by trypan blue exclusion assay; assay type: functional, cell-based; method in brief: as §2

SMILES	inhibition (T-24 [1])	Activity (T-24 [2])	Activity (T-24 [3])	Activity (T-24 [4])	inhibition (T-24 [5])	inhibition (T-24 [6])	inhibition (T-24 [7])	inhibition (T-24 [8])
CC(C)=CCNc1ncnc2c1ncn2[C@@H]1O[C@H](CO)[C@@H](O)[C@H]1O (stereo in doubt; 1a)	inactive	–	–	–	–	–	–	–
CC(C)=CCNc1ncnc2c1ncn2[C@@H]1O[C@H](CO)[C@@H](O)[C@@H]1O	inactive	inactive	inactive	–	–	–	–	–
CC(C)=CC[n+]1cnc2c(ncn2[C@@H]2O[C@H](CO)C[C@H]2O)c1N	–	–	–	inactive	Active	inactive	–	–
CC(C)=CCNc1nc(N)nc2c1ncn2[C@@H]1O[C@H](CO)[C@@H](O)[C@H]1O	–	–	Active	–	Active	inactive	Active	Active
CC(C)=CCNc1ncnc2c1ncn2[C@@H]1O[C@H](CO)[C@@H](O)[C@H]1O (stereo in doubt)	Active	–	Active	–	–	inactive	–	–
